T cruzi intra: inhibitors of intracellular Trypanosoma cruzi, primary screen, cell-based, plate reader, single point, set 2; activity score (inhibition), % at 5.01 µM; AID 651903, 2012; intracellular Trypanosoma cruzi in host cells; hit rate 4.9% among 22,000; in the data active means activity score above about 55%;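 further: parasites and compound incubated about four days before reading; 0% = median of neutral control wells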
YB-1 expression: inhibitors of YB-1 gene expression, primary screen, cell-based, fluorescence | AID 434959, 2010 | delta delta Cp (YB-1 minus CDIP) (concentration not given with the values) | U2OS, qRT-PCR YB-1 vs CDIP delta delta Cp, 16 h; stronger effect = higher value; zero = DMSO, each unit about twofold | hit rate 0.37% among 30,000;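 active means delta delta Cp rounded down to an integer at or above 3, about 3 SD of DMSO wells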;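 further: higher means less YB-1 transcript or more CDIP transcript relative to DMSO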
INS-1E rescue: protection of INS-1E cells from cytokine death, primary screen, ATP luminescence, single point; INS-1E cytokine-induced death, 48 h; normalised: neutral wells 0, positive control 100; protection from cytokine-induced ATP loss, % at 10 µM; hit rate 0.1% among 20,000; AID 488910, 2010;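 active means mean replicate protection from cytokine-induced ATP loss at least 50% and at least 75% of replicates each reaching 50%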
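Material: INS-1E rat cells; Quantity: 8000 cells/well; Buffer or medium: phenol-red-free RPMI with 5% fetal bovine serum; Probe or stimulus: cytokine cocktail of IFN-γ, TNF-α and IL-1β; Compound dosing: single test concentration per compound, delivered by pin transfer; Incubation: 48 h co-treatment, 10 min post-lysis read; Signal: CellTiter-Glo luminescence.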
An asterisk follows results filed as active; . = not tested or not shown. Shown is part of a subset that was picked to be rich in hits.

SMILES | T cruzi intra | YB-1 expression | INS-1E rescue
C[C@H]1CN([C@@H](C)CO)C(=O)c2cc(NC(=O)Nc3cccc4ccccc34)ccc2O[C@H]1CN(C)S(=O)(=O)c1ccc(F)cc1 | 65* | 0.096 | -15
Cc1cc(C)c2c(n1)sc1c(SCC(=O)c3ccc(Br)cc3)ncnc12 | . | -0.13 | .
COc1ccc(S(=O)(=O)Nc2ccc3c(c2)CC(=O)N([C@H](C)CO)C[C@H](C)[C@H](CN(C)Cc2ccc(-c4ccccc4)cc2)O3)cc1 | 25 | 0.24 | -28
C[C@H]1CN([C@@H](C)CO)C(=O)Cc2cc(NS(=O)(=O)c3ccccc3)ccc2O[C@H]1CN(C)Cc1ccc(Cl)c(Cl)c1 | 25 | 0.11 | -29
C=CC(C)(O)CC/C=C(\C)C(=O)OC1C2OC2(C)C2C(OC3OC(COC4OC(CO)C(O)C(O)C4O)C(O)C(O)C3O)OC=CC12O (stereo unspecified) | . | 0.12 | .
C[C@H](CO)N1C[C@H](C)[C@H](CN(C)Cc2ccc(C(=O)Nc3ccccc3N)cc2)Oc2ccc(NC(=O)Nc3ccc(C(F)(F)F)cc3)cc2CC1=O | 82* | -0.15 | -21
O=C(CCCCC(=O)N/N=C/c1cccc(Oc2ccccc2)c1)NO | 7 | 0.21 | 79*
C[C@H](CO)N1C[C@H](C)[C@H](CN(C)Cc2ccc(Cl)c(Cl)c2)Oc2ccc(NC(=O)Cc3cn(C)c4ccccc34)cc2C1=O | 56* | -0.24 | -21
C[C@@H]1CCCCO[C@@H](CN(C)Cc2ccc3c(c2)OCO3)[C@@H](C)CN([C@H](C)CO)C(=O)c2cc(NC(=O)Nc3ccc4c(c3)OCO4)ccc2O1 | 71* | -0.47 | -18
C[C@H]1CN([C@@H](C)CO)C(=O)Cc2cc(NC(=O)Cc3cn(C)c4ccccc34)ccc2O[C@H]1CN(C)Cc1ccc(-c2ccccc2)cc1 | 43 | 0.04 | -38
C[C@H](CO)N1C[C@H](C)[C@H](CN(C)Cc2ccc(C(=O)O)cc2)Oc2ccc(NS(=O)(=O)c3ccc(F)cc3)cc2CC1=O | 7 | 0.22 | 0
COc1ncccc1C(=O)Nc1ccc(F)cc1F | . | -0.081 | .
C[C@H]1CN([C@@H](C)CO)C(=O)c2cccc(NC(=O)c3nc4ccccc4s3)c2O[C@@H]1CN(C)S(=O)(=O)c1ccc(Cl)cc1 | 78* | -0.25 | -17
C[C@@H]1CN([C@H](C)CO)C(=O)Cc2cc(NC(=O)Nc3ccc(F)cc3)ccc2O[C@@H]1CN(C)Cc1ccc(C(=O)Nc2ccccc2N)cc1 | 60* | -0.55 | -15
C[C@H]1CN([C@@H](C)CO)C(=O)Cc2cc(NC(=O)Nc3ccccc3)ccc2O[C@H]1CN(C)Cc1ccc(C(F)(F)F)cc1 | 67* | -0.2 | -47
COC(=O)C1=C(C)NC(C)=C(C(=O)OC)C1c1ccc(C(C)C)cc1 | . | 0.12 | .
O=C(CN(CCO)C(=O)c1ccc(Cl)cc1)Nc1ccc(F)cc1 | . | -0.36 | .
CC(C)Cn1c(SCC(=O)Nc2ccc(F)cc2F)nc2ccccc2c1=O | . | -0.62 | .
C[C@@H]1CN([C@H](C)CO)C(=O)Cc2cc(NC(=O)Nc3ccccc3)ccc2O[C@H]1CN(C)CC1CCCCC1 | 34 | 0.063 | -3
CC1(C)CC(N=Cc2ccco2)CC(C)(C)N1 | . | -0.3 | .
COc1ccc(S(=O)(=O)Nc2ccc3c(c2)CC(=O)N([C@@H](C)CO)C[C@H](C)[C@@H](CN(C)Cc2ccc(C(F)(F)F)cc2)O3)cc1 | 83* | 0.24 | -13
NC(=O)c1nnn(Cc2ccccc2)c1N | . | 0.32 | .
COc1ccc(S(=O)(=O)Nc2ccc3c(c2)CC(=O)N([C@H](C)CO)C[C@H](C)[C@H](CN(C)Cc2ccc(Oc4ccccc4)cc2)O3)cc1 | 22 | 0.16 | -16
C[C@H]1CN([C@@H](C)CO)C(=O)c2cccc(NC(=O)NC3CCCCC3)c2O[C@@H]1CN(C)Cc1ccc(-c2ccccc2)cc1 | 36 | 0.3 | -10
C[C@@H]1CN([C@H](C)CO)C(=O)Cc2cc(NS(=O)(=O)c3ccc(Cl)cc3)ccc2O[C@@H]1CN(C)Cc1ccc(Oc2ccccc2)cc1 | 61* | 0.58 | -27
SMILES | T cruzi intra | YB-1 expression | INS-1E rescue
C[C@@H]1CN([C@@H](C)CO)C(=O)c2cccc(NC(=O)c3nc4ccccc4s3)c2O[C@H]1CN(C)C(=O)Nc1ccc(C(F)(F)F)cc1 | 84* | 0.14 | -11
COc1ccc(C2OCC3C2CO[C@H]3c2ccc(OC)c(OC)c2)cc1OC (stereo partly specified) | . | -0.72 | .
C[C@@H]1CN([C@@H](C)CO)C(=O)c2cc(NS(=O)(=O)c3ccc(F)cc3)ccc2O[C@@H]1CN(C)Cc1ccc(Oc2ccccc2)cc1 | 3 | -0.37 | -33
COc1cccc(S(=O)(=O)N(C)C[C@@H]2Oc3ncc(C#CCN(C)C)cc3C(=O)N([C@H](C)CO)C[C@@H]2C)c1 | 15 | 0.023 | 2
CC(=O)C1C(=O)[C@@H]2[C@H]3c4c[nH]c5cccc(c45)C[C@H]3C(C)(C)N2C1=O (stereo partly specified) | . | 0.27 | .
Cc1ccc(S(=O)(=O)N(C)C[C@@H]2Oc3ccc(NS(=O)(=O)c4ccc(Cl)cc4)cc3CC(=O)N([C@H](C)CO)C[C@H]2C)cc1 | -9 | -0.08 | 1
C[C@@H]1CN([C@@H](C)CO)C(=O)c2cccc(NC(=O)c3cnccn3)c2O[C@H]1CN(C)Cc1ccc(Oc2ccccc2)cc1 | 33 | -0.26 | -30

Bioassay records: PubChem BioAssay, Broad Institute
